Data: ChEMBL document CHEMBL1165943, “Design and synthesis of new anticancer pyrimidines with multiple-kinase inhibitory effect” (Bioorg Med Chem, 2010)

How the values were obtained:
Assay type in all cases: functional
HT-29 = experiment: Cytotoxicity against human HT-29 cells assessed as cell growth at 10 uM; details: Homo sapiens, HT-29; read-out: Activity
Procedure, shortened: (§1)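 Single-concentration screen at 10 μM across the 60-cell-line panel (nine tissue types); growth percentage recorded per cell line, with inhibition taken as 100 minus growth percentage.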

SF-268 = experiment: Cytotoxicity against human SF268 cells assessed as cell growth at 10 uM; details: Homo sapiens, SF-268; read-out: Activity
Procedure, shortened: (§2)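 Single-dose screen at 10 μM across the 60-cell-line panel. Cells grown in RPMI 1640 with 5% FBS and 2 mM L-glutamine, seeded at 5,000–40,000 cells/well according to doubling time, and treated 24 h later. Exposure lasted 48 h at 37 °C, 5% CO₂. Adherent cells were fixed with cold TCA, suspension cells were fixed settled, and both were stained with SRB and read at 515 nm. Growth % was recorded, with inhibition % = 100 − growth %.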

NCI-H460 = experiment: Cytotoxicity against human NCI-H460 cells assessed as cell growth at 10 uM; details: Homo sapiens, NCI-H460; read-out: Activity; procedure, shortened: as §2
U-251 = experiment: Cytotoxicity against human U251 cells assessed as cell growth at 10 uM; details: Homo sapiens, U-251; read-out: Activity; procedure, shortened: as §2
EKVX = experiment: Cytotoxicity against human EKVX cells assessed as cell growth at 10 uM; details: Homo sapiens, EKVX; read-out: Activity; procedure, shortened: as §1
SF-295 = experiment: Cytotoxicity against human SF295 cells assessed as cell growth at 10 uM; details: Homo sapiens, SF-295; read-out: Activity; procedure, shortened: as §2
T47D = experiment: Cytotoxicity against human T47D cells assessed as cell growth at 10 uM; details: Homo sapiens, T47D; read-out: Activity; procedure, shortened: as §2
HCT-15 = experiment: Cytotoxicity against human HCT15 cells assessed as cell growth at 10 uM; details: Homo sapiens, HCT-15; read-out: Activity; procedure, shortened: as §1
TK-10 = experiment: Cytotoxicity against human TK10 cells assessed as cell growth at 10 uM; details: Homo sapiens, TK-10; read-out: Activity; procedure, shortened: as §2
M14 = experiment: Cytotoxicity against human M14 cells assessed as cell growth at 10 uM; details: Homo sapiens, M14; read-out: Activity; procedure, shortened: as §2
HCT-116 = experiment: Cytotoxicity against human HCT116 cells assessed as cell growth at 10 uM; details: Homo sapiens, HCT-116; read-out: Activity; procedure, shortened: as §1
UO-31 = experiment: Cytotoxicity against human UO31 cells assessed as cell growth at 10 uM; details: Homo sapiens, UO-31; read-out: Activity; procedure, shortened: as §2
SNB-75 = experiment: Cytotoxicity against human SNB75 cells assessed as cell growth at 10 uM; details: Homo sapiens, SNB-75; read-out: Activity; procedure, shortened: as §2
CAKI-1 = experiment: Cytotoxicity against human Caki1 cells assessed as cell growth at 10 uM; details: Homo sapiens, CAKI-1; read-out: Activity; procedure, shortened: as §1
OVCAR-4 = experiment: Cytotoxicity against human OVCAR4 cells assessed as cell growth at 10 uM; details: Homo sapiens, OVCAR-4; read-out: Activity; procedure, shortened: as §2
HOP-62 = experiment: Cytotoxicity against human HOP62 cells assessed as cell growth at 10 uM; details: Homo sapiens, HOP-62; read-out: Activity; procedure, shortened: as §1
MOLT-4 = experiment: Cytotoxicity against human MOLT4 cells assessed as cell growth at 10 uM; details: Homo sapiens, MOLT-4; read-out: Activity; procedure, shortened: as §2
K562 = experiment: Cytotoxicity against human K562 cells assessed as cell growth at 10 uM; details: Homo sapiens, K562; read-out: Activity; procedure, shortened: as §2
HCC 2998 = experiment: Cytotoxicity against human HCC2998 cells assessed as cell growth at 10 uM; details: Homo sapiens, HCC 2998; read-out: Activity; procedure, shortened: as §1
IGROV-1 = experiment: Cytotoxicity against human IGROV1 cells assessed as cell growth at 10 uM; details: Homo sapiens, IGROV-1; read-out: Activity; procedure, shortened: as §2
KM12 = experiment: Cytotoxicity against human KM12 cells assessed as cell growth at 10 uM; details: Homo sapiens, KM12; read-out: Activity; procedure, shortened: as §2
Malme-3M = experiment: Cytotoxicity against human MALME-3M cells assessed as cell growth at 10 uM; details: Homo sapiens, Malme-3M; read-out: Activity; procedure, shortened: as §2
SK-MEL-2 = experiment: Cytotoxicity against human SK-MEL-2 cells assessed as cell growth at 10 uM; details: Homo sapiens, SK-MEL-2; read-out: Activity; procedure, shortened: as §2
NCI-H522 = experiment: Cytotoxicity against human NCI-H522 cells assessed as cell growth at 10 uM; details: Homo sapiens, NCI-H522; read-out: Activity; procedure, shortened: as §2
MDA-MB-468 = experiment: Cytotoxicity against human MDA-MB-468 cells assessed as cell growth at 10 uM; details: Homo sapiens, MDA-MB-468; read-out: Activity; procedure, shortened: as §2
SW-620 = experiment: Cytotoxicity against human SW620 cells assessed as cell growth at 10 uM; details: Homo sapiens, SW-620; read-out: Activity; procedure, shortened: as §2
NCI/ADR-RES = experiment: Cytotoxicity against human NCI/ADR-RES cells assessed as cell growth at 10 uM; details: Homo sapiens, NCI/ADR-RES; read-out: Activity; procedure, shortened: as §2
OVCAR-8 = experiment: Cytotoxicity against human OVCAR8 cells assessed as cell growth at 10 uM; details: Homo sapiens, OVCAR-8; read-out: Activity; procedure, shortened: as §2
SF-539 = experiment: Cytotoxicity against human SF539 cells assessed as cell growth at 10 uM; details: Homo sapiens, SF-539; read-out: Activity; procedure, shortened: as §2
SK-MEL-5 = experiment: Cytotoxicity against human SK-MEL-5 cells assessed as cell growth at 10 uM; details: Homo sapiens, SK-MEL-5; read-out: Activity; procedure, shortened: as §2
SK-OV-3 = experiment: Cytotoxicity against human SKOV3 cells assessed as cell growth at 10 uM; details: Homo sapiens, SK-OV-3; read-out: Activity; procedure, shortened: as §2
HL-60(TB) = experiment: Cytotoxicity against human HL-60(TB) cells assessed as cell growth at 10 uM; details: Homo sapiens, HL-60; read-out: Activity
Procedure, shortened: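 Single-concentration 10 µM screen of HL-60(TB) within the 60-line panel, grown in RPMI 1640 with 5% FBS. The drug from DMSO stock is incubated 48 h at 37 °C, settled cells are TCA-fixed and SRB-stained, and absorbance is read at 515 nm. Percent growth is reported, and inhibition % is taken as 100 minus growth %.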

OVCAR-3 = experiment: Cytotoxicity against human OVCAR-3 cells assessed as cell growth at 10 uM; details: Homo sapiens, OVCAR-3; read-out: Activity; procedure, shortened: as §2
SR = experiment: Cytotoxicity against human SR cells assessed as cell growth at 10 uM; details: Homo sapiens, SR; read-out: Activity; procedure, shortened: as §2
ACHN = experiment: Cytotoxicity against human ACHN cells assessed as cell growth at 10 uM; details: Homo sapiens, ACHN; read-out: Activity; procedure, shortened: as §1
NCI-H322M = experiment: Cytotoxicity against human NCI-H322M cells assessed as cell growth at 10 uM; details: Homo sapiens, NCI-H322M; read-out: Activity; procedure, shortened: as §2
DU-145 = experiment: Cytotoxicity against human DU145 cells assessed as cell growth at 10 uM; details: Homo sapiens, DU-145; read-out: Activity; procedure, shortened: as §1
SK-MEL-28 = experiment: Cytotoxicity against human SK-MEL-28 cells assessed as cell growth at 10 uM; details: Homo sapiens, SK-MEL-28; read-out: Activity; procedure, shortened: as §2

| SMILES | growth at 10 µM (HT-29) [%] | growth at 10 µM (SF-268) [%] | growth at 10 µM (NCI-H460) [%] | growth at 10 µM (U-251) [%] | growth at 10 µM (EKVX) [%] | growth at 10 µM (SF-295) [%] | growth at 10 µM (T47D) [%] | growth at 10 µM (HCT-15) [%] | growth at 10 µM (TK-10) [%] | growth at 10 µM (M14) [%] | growth at 10 µM (HCT-116) [%] | growth at 10 µM (UO-31) [%] | growth at 10 µM (SNB-75) [%] | growth at 10 µM (CAKI-1) [%] | growth at 10 µM (OVCAR-4) [%] | growth at 10 µM (HOP-62) [%] | growth at 10 µM (MOLT-4) [%] | growth at 10 µM (K562) [%] | growth at 10 µM (HCC 2998) [%] | growth at 10 µM (IGROV-1) [%] | also measured |
| --- | --- | --- | --- | --- | --- | --- | --- | --- | --- | --- | --- | --- | --- | --- | --- | --- | --- | --- | --- | --- | --- |
| c1ccc(-c2ccc(-c3ccnc(Nc4ccc(N(c5ccccc5)c5ccccc5)cc4)n3)cn2)cc1 | 89.5 | 90 | 84.4 | 87.2 | 103 | 124 | 111 | 102 | 113 | 90.2 | 40.6 | 72.4 | 102 | 83.7 | 93.4 | 122 | 91.2 | 94.9 | 112 | 67.2 | growth at 10 µM (KM12): 97%; growth at 10 µM (Malme-3M): 65.2%; growth at 10 µM (SK-MEL-2): 102%; growth at 10 µM (NCI-H522): 94%; growth at 10 µM (MDA-MB-468): 105%; growth at 10 µM (SW-620): 78.3%; growth at 10 µM (NCI/ADR-RES): 125%; growth at 10 µM (OVCAR-8): 79.5%; growth at 10 µM (SF-539): 84.2%; growth at 10 µM (SK-MEL-5): 118%; growth at 10 µM (SK-OV-3): 119%; growth at 10 µM (HL-60(TB)): 91.8%; growth at 10 µM (OVCAR-3): 125%; growth at 10 µM (SR): 38.7%; growth at 10 µM (ACHN): 96.5%; growth at 10 µM (NCI-H322M): 88.5%; growth at 10 µM (DU-145): 115%; growth at 10 µM (SK-MEL-28): 118% |
| CC(=O)c1ccc(-c2ccc(-c3ccnc(Nc4cc(C(F)(F)F)cc(C(F)(F)F)c4)n3)cn2)cc1 | 105 | 106 | 106 | 101 | 113 | 110 | 91.6 | 110 | 106 | 109 | 92.9 | 79.3 | 78.3 | 97.4 | 94.6 | 112 | 91 | 98.5 | 104 | 99.7 | growth at 10 µM (KM12): 114%; growth at 10 µM (Malme-3M): 124%; growth at 10 µM (SK-MEL-2): 104%; growth at 10 µM (NCI-H522): 102%; growth at 10 µM (MDA-MB-468): 106%; growth at 10 µM (SW-620): 109%; growth at 10 µM (NCI/ADR-RES): 103%; growth at 10 µM (OVCAR-8): 96.7%; growth at 10 µM (SF-539): 89.7%; growth at 10 µM (SK-MEL-5): 101%; growth at 10 µM (SK-OV-3): 93.5%; growth at 10 µM (HL-60(TB)): 107%; growth at 10 µM (OVCAR-3): 119%; growth at 10 µM (SR): 96.5%; growth at 10 µM (ACHN): 103%; growth at 10 µM (NCI-H322M): 103%; growth at 10 µM (DU-145): 114%; growth at 10 µM (SK-MEL-28): 95.8% |
